Reference: paper PMC9798254 (Protein Science : A Publication of the Protein Society, 2023)

What was measured:
Assay in all cases: coupled photometric phosphate release assay
Type in all cases: biochemical, synthetic construct
Conditions in all cases: 100 mM Tris/HCl pH 7.8, 5 mM MgCl2, 25°C
Anc5 = tested on: Anc5
Outline: (§1)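 Ancestral enzyme expressed in E. coli BW25113 (0.5 mM IPTG, overnight at 20°C). Purified by Ni affinity chromatography and size exclusion in 50 mM Tris/HCl pH 7.5, 400 mM NaCl, 2 mM MgCl2. Phosphate release coupled with 0.5 mM inosine, 0.25 U/ml purine nucleoside phosphorylase and 2.5 U/ml xanthine oxidase, at varied substrate concentrations. Reaction started with enzyme. Km fitted to Michaelis–Menten from initial slopes.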

Anc6 = tested on: Anc6
Outline: as §1

Anc7 = tested on: Anc7
Outline: as §1

Km (Anc5): 698 ± 123 µM
Km (Anc6): 59 ± 12 µM
Km (Anc7): 122 ± 31 µM
Compound: N[C@H](COP(=O)(O)O)Cc1c[nH]cn1 [HolP]
